An excerpt weighted towards active compounds, which were near 2.4% of everything screened.
Ecoli rRNA inh: inhibits bacterial ribosomal RNA function over humanized ribosomes | E. coli WT GFP vs humanized-ribosome RFP mutants, fluorescence, 24 h; active compounds read low; DMSO median 0, no signal -100 | GFP signal change (wild-type ribosome), % (concentration not given with the values) | actives 1.6% (n = 350,000);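 active means significant combined selectivity score with lowered wild-type GFP, culture density cut under 30%, mutant RFP and density less affected; inactive means any of these conditions unmet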
EWS-Fli block: blocks EWS/Fli oncoprotein-driven transcription. A673 NR0B1-luciferase reporter, viability-normalised. inhibition, % at 12.6 µM. actives 0.67% (n = 350,000);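 active means mean inhibition of at least 50% after viability correction, with every replicate also passing that limit; inconclusive means mean reaches 50% but only one of two replicates passes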;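 further: firefly luciferase signal divided by Alamar Blue viability fluorescence both relative to DMSO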
E-sel inducer: induces E-selectin expression in human endothelial cells | activation, % at 7.58 µM | HUVEC E-selectin immunofluorescence imaging; normalized: neutral wells 0, TNF-alpha wells 100 | actives 0.37% (n = 260,000);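 active means mean E-selectin-positive cell signal at least 10% of the positive control, reached in at least 60% of replicates, without over 20% cell loss; inconclusive means no rule given, readout overlaps actives, possibly toxicity-flagged; inactive means the rest, including those meeting only one limit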
Target sequence (P16581 whole entry, looked up): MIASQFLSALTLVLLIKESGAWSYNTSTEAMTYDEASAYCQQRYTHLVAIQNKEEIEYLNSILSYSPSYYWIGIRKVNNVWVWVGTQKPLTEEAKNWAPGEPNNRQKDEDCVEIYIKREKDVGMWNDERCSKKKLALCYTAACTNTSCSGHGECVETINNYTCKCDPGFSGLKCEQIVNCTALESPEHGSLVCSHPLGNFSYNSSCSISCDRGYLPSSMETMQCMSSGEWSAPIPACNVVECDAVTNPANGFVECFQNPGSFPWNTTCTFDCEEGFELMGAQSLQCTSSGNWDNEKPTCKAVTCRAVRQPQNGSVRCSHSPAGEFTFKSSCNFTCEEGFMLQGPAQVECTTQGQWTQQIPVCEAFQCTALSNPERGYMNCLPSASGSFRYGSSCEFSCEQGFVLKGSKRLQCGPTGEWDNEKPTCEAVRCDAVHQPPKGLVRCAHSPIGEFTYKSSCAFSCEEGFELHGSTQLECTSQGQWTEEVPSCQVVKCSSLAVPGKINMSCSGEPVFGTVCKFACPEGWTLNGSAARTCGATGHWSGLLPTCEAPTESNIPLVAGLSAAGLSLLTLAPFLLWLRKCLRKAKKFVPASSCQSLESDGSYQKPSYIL
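Read-out: % PE-positive cells | Test system: HUVEC | Doses: One compound dose added by pin transfer | Buffer or medium: EGM-2 over gelatin coat | Signal: Immunofluorescence imaging | Benchmarks: TNF-alpha, DMSO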
LGR2 inh: blocks bursicon-induced cAMP signaling via Drosophila LGR2; HEK293 LGR2, CRE-luciferase, bursicon-stimulated, 4 h; inhibition, % at 9.99 µM; actives 0.35% (n = 380,000);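 active means drop in luminescence signal, shown as inhibition above about 50% in the replicate tests, limit read from the data, passing the limit was not always enough; inconclusive means probably only some replicates passing the limit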;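 further: agonist challenge used bursicon conditioned medium at about half maximal strength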
AID977621: growth inhibition of wild-type GFP E. coli, dose response, H69 mutant RFP, cherry-pick. 1,900 tested, under 10 active. E. coli wild-type GFP strain growth, fluorescence, 24 h. activity change, negative = inhibition at 50 µM. shares compounds with Ecoli rRNA inh;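 active means Wild-type ribosome reporter drop at least double the humanized mutant ribosome reporter drop, growth loss under a set limit; inconclusive means no clear call, values can overlap the other calls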;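 further: wild-type GFP and H69 mutant RFP strains grown together 50/50 in each well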
AID977628: growth of wild-type and h24-humanized E. coli strains – h24 mutant RFP vs wild-type GFP, cherry-pick, dose response; E. coli WT GFP strain growth, fluorescence, 24 h; AID 977628; activity change, negative = inhibition at 50 µM; shares compounds with Ecoli rRNA inh; 1,900 tested, under 10 active;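 active means compound lowering the normal-ribosome reporter at least twice as much as the humanized-ribosome reporter, growth loss under a set limit; inconclusive means no clear call, values can overlap the other calls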;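 further: wild-type GFP and h24 humanized RFP strains co-cultured 1 to 1 per well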
Numbers without * were called inactive; u = inconclusive; x = not tested or not shown.

SMILES | Ecoli rRNA inh | EWS-Fli block | E-sel inducer | LGR2 inh | AID977621 | AID977628
CSc1ccccc1C(=O)NCCc1ccc(S(=O)(=O)N2CCCCC2)cc1 | -21* | 9 | x | -3 | x | -13
C/C=C/c1ccc2c(c1)O[C@@H](CN(C)C(=O)CC)[C@H](C)CN([C@H](C)CO)S2(=O)=O | -5 | 1 | 0 | 8 | x | x
Cc1cccc(NC(=O)CSc2ncnc3c2oc2ccccc23)c1 | 11 | -3 | 0 | 1 | x | x
COc1ccc(C#Cc2ccc([C@@H]3[C@H](CO)N4CCCCN(C(=O)Nc5cccc(F)c5)C[C@@H]34)cc2)cc1 | -49* | 33 | -1 | 11 | x | u
CCOC(=O)CCSc1n[nH]c(=S)s1 | -21* | 0 | x | -22 | -14 | -2.7
Cc1noc(C)c1S(=O)(=O)N(C)C[C@H]1Oc2ccc(NC(=O)C3CC3)cc2CC(=O)N([C@@H](C)CO)C[C@H]1C | 2 | 0 | -7 | 7 | x | x
Cc1ccccc1-c1ccc([C@@H]2[C@@H](CO)N3CCCCN(C(=O)Nc4ccc(F)cc4)C[C@@H]23)cc1 | -38* | 1 | 0 | 16 | x | u
Nc1nc(-c2cc(-c3ccccc3)no2)cs1 | -19* | -13 | 0 | -112 | -5.6 | u
Cc1ccc(-n2c(SCC(N)=O)nnc2-c2cnccn2)cc1 | -25* | -3 | 0 | -17 | -2.2 | u
C[C@H](CO)N1C[C@H](C)[C@H](CN(C)C(=O)NC2CCCCC2)OCCCC[C@H](C)Oc2ccc(NS(=O)(=O)c3cn(C)cn3)cc2C1=O | 0 | -3 | 0 | 31 | x | x
CC(=O)c1ccc(OCC(=O)Nc2ccc3c(c2)CCC3)cc1 | -26* | -16 | 0 | -31 | -5.5 | -5.3
COc1ccc(OC)c(NC(=O)c2cccc(NC(=O)c3ccccc3)c2)c1 | -23 | -21 | x | -1 | x | x
O=C(c1ccccc1)C1Oc2ccccc2C2CC(c3cccs3)=NN12 (stereo not given) | -21* | -8 | 7 | -58 | -0.12 | -5.9
O=C(NCCc1ccccn1)c1cccc(S(=O)(=O)N2CCc3ccccc32)c1 | -18* | -15 | x | 5 | x | u
O=C(Nc1ccc2c(c1)OCO2)c1cccc(S(=O)(=O)N2CCCC2)c1 | -14* | -18 | x | -33 | u | x
COc1ccccc1NC(=O)N1CCCCN2[C@@H](CO)[C@H](c3ccc(C#Cc4ccccc4)cc3)[C@@H]2C1 | -30* | x | 0 | 18 | 3.1 | x
Cc1noc(C)c1S(=O)(=O)N(C)C[C@@H]1Oc2ccc(NS(C)(=O)=O)cc2CC(=O)N([C@@H](C)CO)C[C@H]1C | 3 | -2 | 0 | -17 | x | x
Cc1cccc(/C=N\NC(=O)c2ccccc2-n2cccc2)c1 | 1 | -4 | 0 | 5 | x | x
C[C@@H]1CN([C@@H](C)CO)C(=O)Cc2cc(NC(=O)Nc3cccc4ccccc34)ccc2O[C@H]1CN(C)C | 2 | x | -2 | 20 | x | x
C[C@H]1CN([C@@H](C)CO)C(=O)c2cc(NS(=O)(=O)c3cccs3)ccc2O[C@@H]1CN(C)C(=O)Nc1ccc(F)cc1 | 2 | -7 | 0 | 1 | x | x
Cc1cccc(CNc2ncnc3ccc(-c4ccoc4)cc23)c1 | 10 | -4 | x | 29 | x | x
COc1ccc(CNC(=O)c2sc3nc4c(c(C(F)(F)F)c3c2N)CCC4)cc1OC | -19* | 5 | -3 | -8 | -0.68 | 3.3
COc1cc[n+]([O-])cc1[N+](=O)[O-] | 1.2* | 3 | 0 | 34 | -14 | -6.7
O=C(CSCc1cnn(-c2ccccc2)c1-n1cccc1)NCc1cccnc1 | -25* | 6 | 5 | 8 | 8.3 | -2.9
C[C@@H]1CCCCO[C@@H](CN(C)CC2CCCCC2)[C@H](C)CN([C@H](C)CO)C(=O)c2cc(NC(=O)Nc3ccccc3)ccc2O1 | 5 | 24 | 0 | 4 | x | x
C[C@@H]1CN([C@@H](C)CO)C(=O)c2cc(NC(=O)NC3CCCCC3)ccc2O[C@@H]1CN(C)S(=O)(=O)c1ccc(F)cc1 | 0 | 4 | 15 | -9 | x | x
Cc1cc(/C=N/n2cnnc2)c(C)n1-c1ccc(OCc2ccc(Cl)cc2)cc1 | x | x | x | 8 | x | x
O=C(c1ccc2c(c1)OCO2)N1CC2(C1)[C@H](c1ccccc1)[C@H](CO)N2C(=O)C1CC1 | -1 | x | 0 | -24 | x | x
O=C(c1ccccn1)N1CC2(C1)[C@@H](c1ccccc1)[C@@H](CO)N2Cc1ccc(Cl)cc1 | -14 | -7 | 0 | -15 | x | x

Source: PubChem
